Data: ChEMBL document CHEMBL4138252, “Novel Polyamine-Naphthalene Diimide Conjugates Targeting Histone Deacetylases and DNA for Cancer Phenotype Reprogramming” (ACS Med Chem Lett, 2017)
pIC50: −log10 of the molar value. The source made the active and inactive calls. The rule behind the calls is not given here.

Legend:
dsDNA [1] = assay: Stabilization of 5'6FAM/3'Dabcyl-labelled double stranded DNA (unknown origin) assessed as change in melting temperature at 2.5 uM by fluorescence assay; format: nucleic-acid assay
Procedure, shortened: (§1)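 Thermal stabilization of dsDNA or G-quadruplex DNA is measured as ΔTm at 0.75 and 2.5 μM compound.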

Quadruplex DNA [2] = assay: Stabilization of 3'-6FAM/5'-Dabcyl-labelled human telomeric 22 G-quadruplex DNA assessed as change in melting temperature at 0.75 uM by fluorescence assay; format: nucleic-acid assay; procedure, shortened: as §1
Histone deacetylase = assay: Inhibition of HDAC in human HeLa nuclear extract using Fluor de Lys as substrate by fluorimetric method; format: protein assay
Quadruplex DNA [3] = assay: Stabilization of 3'-6FAM/5'-Dabcyl-labelled human telomeric 22 G-quadruplex DNA assessed as change in melting temperature at 2.5 uM by fluorescence assay; format: nucleic-acid assay; procedure, shortened: as §1
dsDNA [4] = assay: Stabilization of 5'6FAM/3'Dabcyl-labelled double stranded DNA (unknown origin) assessed as change in melting temperature at 0.75 uM by fluorescence assay; format: nucleic-acid assay; procedure, shortened: as §1
A549 [5] = assay: Inhibition of epithelial-mesenchymal transition in human A549 cells assessed as upregulation of CDH1 expression at 5 uM after 48 hrs by SYBR-green dye based RT-PCR analysis relative to control; format: functional
Procedure, shortened: (§2)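 HCT116 and A549 cells are treated 48 h with 5 μM. CDH1 and VIM expression is measured against untreated control. Data are mean ± SEM of four independent experiments.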

A549 [6] = assay: Inhibition of epithelial-mesenchymal transition in human A549 cells assessed as down regulation of VIM expression at 5 uM after 48 hrs by SYBR-green dye based RT-PCR analysis relative to control; format: functional; procedure, shortened: as §2
HCT-116 [7] = assay: Inhibition of epithelial-mesenchymal transition in human HCT116 cells assessed as down regulation of VIM expression at 5 uM after 48 hrs by SYBR-green dye based RT-PCR analysis relative to control; format: functional; procedure, shortened: as §2
U-87 MG = assay: Growth inhibition of human U87 cells after 48 hrs by alamar blue assay; format: functional
Procedure, shortened: (§3)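 Growth inhibition in U87, HCT116 and A549 cells at 0.2, 1 and 5 μM. GI50 is derived from the inhibitory dose–response curve.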

A549 [8] = assay: Growth inhibition of human A549 cells after 48 hrs by alamar blue assay; format: functional; settings: for GI50: A549, 48 h; procedure, shortened: as §3
HCT-116 [9] = assay: Growth inhibition of human HCT116 cells after 48 hrs by alamar blue assay; format: functional; settings: for GI50: HCT-116, 48 h; procedure, shortened: as §3
HCT-116 [10] = assay: Inhibition of epithelial-mesenchymal transition in human HCT116 cells assessed as upregulation of CDH1 expression at 5 uM after 48 hrs by SYBR-green dye based RT-PCR analysis relative to control; format: functional; procedure, shortened: as §2
A549 [11] = assay: Suppression of TGFbeta1-induced cell proliferation in human A549 cells at 5 uM treated for 24 hrs in presence of TGFbeta1 followed by addition of fresh media containing compounds for 24 hrs by alamar blue assay relative to control; format: functional
Procedure, shortened: (§4)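 A549 cells stimulated with TGF-β1 get a 48 h-long 5 μM treatment. Percentage growth is evaluated according to NCI screening procedures, as mean value.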

A549 [12] = assay: Antimigratory activity against human A549 cells assessed as reduction in cell migration towards wound area at 5 uM measured after 24 hrs by scratch wound-healing assay relative to control; format: functional; parameters: scale not given: the % may be the effect or the level left
Procedure, shortened: (§5)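 Scratch wound healing on A549 cells, with or without TGF-β1 stimulation. Repopulation of the wound area is read at 24 h postscratch.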

A549 [13] = assay: (§6) Inhibition of TGFbeta1-induced epithelial-mesenchymal transition in human A549 cells assessed as down regulation of VIM expression at 5 uM treated for 24 hrs in presence of TGFbeta1 followed by addition of fresh media containing compounds for 24 hrs by SYBR-green dye based RT-PCR analysis relative to control; format: functional
Procedure, shortened: (§7)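 A549 cells are stimulated with TGF-β1, alone or combined with 5 μM compound. CDH1 and VIM expression is measured and compared with control and with TGF-β1 alone.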

[14] = biological target: DNA polymerase I, thermostable (Thermus aquaticus) (UniProt P19821); assay: Inhibition of Thermus aquaticus Taq-polymerase using pBR322 as substrate up to 40 uM by PCR analysis
[15] = biological target: T1, Protein deacetylase HDAC6 (Homo sapiens, UniProt Q9UBN7); assay: Inhibition of recombinant human N-terminal GST-tagged HDAC6 (1 to 1215 residues) expressed in baculovirus infected Sf21 insect cells using RHKKAc as substrate by fluorescence assay
T1 sequence (Q9UBN7 whole entry): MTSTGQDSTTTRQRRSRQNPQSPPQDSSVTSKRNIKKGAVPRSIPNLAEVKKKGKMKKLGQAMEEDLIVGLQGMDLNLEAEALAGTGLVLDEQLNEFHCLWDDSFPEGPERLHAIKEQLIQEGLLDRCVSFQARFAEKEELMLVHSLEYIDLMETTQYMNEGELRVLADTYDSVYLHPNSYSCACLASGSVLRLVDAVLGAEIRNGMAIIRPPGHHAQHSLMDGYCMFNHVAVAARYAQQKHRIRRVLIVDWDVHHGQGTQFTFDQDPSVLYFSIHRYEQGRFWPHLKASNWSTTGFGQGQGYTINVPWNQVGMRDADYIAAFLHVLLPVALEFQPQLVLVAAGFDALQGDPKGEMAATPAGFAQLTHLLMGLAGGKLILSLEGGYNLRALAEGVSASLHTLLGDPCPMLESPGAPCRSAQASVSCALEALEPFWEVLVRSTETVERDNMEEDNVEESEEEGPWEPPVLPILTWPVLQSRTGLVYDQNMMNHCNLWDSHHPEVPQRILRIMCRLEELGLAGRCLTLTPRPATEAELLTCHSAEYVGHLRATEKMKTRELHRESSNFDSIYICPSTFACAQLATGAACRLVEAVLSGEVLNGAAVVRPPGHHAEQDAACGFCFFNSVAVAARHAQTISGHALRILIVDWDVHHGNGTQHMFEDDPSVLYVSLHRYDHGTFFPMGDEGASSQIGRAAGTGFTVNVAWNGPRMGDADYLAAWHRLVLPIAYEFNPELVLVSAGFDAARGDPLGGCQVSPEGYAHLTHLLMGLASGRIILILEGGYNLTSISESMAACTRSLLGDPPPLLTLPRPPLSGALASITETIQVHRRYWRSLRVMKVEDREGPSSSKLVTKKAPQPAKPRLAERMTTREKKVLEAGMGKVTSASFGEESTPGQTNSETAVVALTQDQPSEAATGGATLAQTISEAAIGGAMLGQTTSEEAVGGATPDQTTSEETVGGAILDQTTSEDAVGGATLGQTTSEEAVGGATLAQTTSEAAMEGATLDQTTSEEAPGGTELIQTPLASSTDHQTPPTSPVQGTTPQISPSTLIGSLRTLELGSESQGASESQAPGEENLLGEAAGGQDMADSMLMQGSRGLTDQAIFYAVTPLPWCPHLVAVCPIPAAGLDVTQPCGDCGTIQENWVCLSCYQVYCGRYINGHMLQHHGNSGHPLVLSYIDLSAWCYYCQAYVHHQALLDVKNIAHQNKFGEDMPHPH

A549 [16] = assay: as §6, with “upregulation” for “down regulation”, “CDH1” for “VIM”; format: functional; procedure, shortened: as §7
Histone deacetylase 4 = Histone deacetylase 4 (Homo sapiens, UniProt P56524); assay: Inhibition of recombinant human N-terminal GST-tagged/C-terminal His-tagged HDAC4 (627 to 1084 residues) expressed in baculovirus infected Sf21 insect cells using (Boc-Lys(trifluoroacetyl)-AMC) as substrate by fluorescence assay
[17] = biological target: T2, Histone deacetylase (Homo sapiens) (UniProt Q13547+O15379+Q9UBN7+Q92769+Q9UQL6+Q8WUI4+Q9BY41+Q96DB2+P56524+Q9UKV0+Q969S8); assay: Inhibition of HDAC in human A549 cells assessed as increase in acetylated H4 level at 5 uM after 24 hrs by Western blot analysis relative to control; format: cell-based
Procedure, shortened: (§8)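 A549 cells are treated 24 h at 5 μM. Global histone H3 and H4 lysine acetylation is detected by Western blotting.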

[18] = biological target: T2, Histone deacetylase (Homo sapiens); assay: Inhibition of HDAC in human A549 cells assessed as increase in acetylated H3 level at 5 uM after 24 hrs by Western blot analysis relative to control; format: cell-based; procedure, shortened: as §8
Histone deacetylase 2 = Histone deacetylase 2 (Homo sapiens, UniProt Q92769); assay: Inhibition of recombinant human C-terminal GST-tagged HDAC2 (1 to 488 residues) expressed in baculovirus infected Sf21 insect cells using RHK-K(Ac)-AMC as substrate measured after 30 mins by fluorescence assay
Histone deacetylase 1 = Histone deacetylase 1 (Homo sapiens, UniProt Q13547); assay: Inhibition of recombinant human C-terminal FLAG-His tagged HDAC1 (1 to 482 residues) expressed in Sf21 insect cells using RHK-K(Ac)-AMC as substrate by fluorescence assay
A549 [19] = assay: Antimigratory activity against TGFbeta1-stimulated human A549 cells assessed as reduction in cell migration towards wound area at 5 uM treated for 24 hrs in presence of TGFbeta1 followed by addition of fresh media containing compounds for 24 hrs by scratch wound-healing assay relative to control; format: functional; procedure, shortened: as §5
A549 [20] = assay: Suppression of TGFbeta1-induced cell proliferation in human A549 cells assessed as reduction in cell growth at 5 uM treated for 24 hrs in presence of TGFbeta1 followed by addition of fresh media containing compounds for 24 hrs by alamar blue assay relative to control; format: functional; parameters: scale not given: the % may be the effect or the level left; procedure, shortened: as §4

DNA polymerase I, thermostable (Thermus aquaticus), sequence (P19821 whole entry, the tested form may be a part): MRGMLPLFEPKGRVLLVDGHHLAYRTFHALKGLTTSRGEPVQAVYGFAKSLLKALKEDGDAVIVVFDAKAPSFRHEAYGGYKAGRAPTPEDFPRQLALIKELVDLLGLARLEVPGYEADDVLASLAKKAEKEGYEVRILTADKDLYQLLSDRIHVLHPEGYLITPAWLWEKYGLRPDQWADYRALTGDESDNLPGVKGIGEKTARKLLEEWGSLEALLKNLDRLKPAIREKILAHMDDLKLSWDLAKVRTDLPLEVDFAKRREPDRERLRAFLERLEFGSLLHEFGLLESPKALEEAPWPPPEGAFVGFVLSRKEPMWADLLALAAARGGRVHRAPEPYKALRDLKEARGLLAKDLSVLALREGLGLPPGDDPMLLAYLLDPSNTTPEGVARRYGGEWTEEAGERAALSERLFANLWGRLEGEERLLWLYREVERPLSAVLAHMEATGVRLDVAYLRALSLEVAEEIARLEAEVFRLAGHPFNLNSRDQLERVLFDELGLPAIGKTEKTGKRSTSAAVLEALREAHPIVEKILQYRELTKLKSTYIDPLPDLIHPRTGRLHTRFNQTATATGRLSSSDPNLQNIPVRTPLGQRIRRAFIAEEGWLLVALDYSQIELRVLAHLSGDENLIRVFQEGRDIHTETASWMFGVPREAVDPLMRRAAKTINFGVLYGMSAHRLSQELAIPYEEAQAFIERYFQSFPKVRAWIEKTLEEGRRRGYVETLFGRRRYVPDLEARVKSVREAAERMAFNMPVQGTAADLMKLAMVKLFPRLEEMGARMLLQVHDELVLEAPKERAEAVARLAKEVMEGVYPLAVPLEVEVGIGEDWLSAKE
Histone deacetylase 1, sequence (Q13547 whole entry, the tested form may be a part): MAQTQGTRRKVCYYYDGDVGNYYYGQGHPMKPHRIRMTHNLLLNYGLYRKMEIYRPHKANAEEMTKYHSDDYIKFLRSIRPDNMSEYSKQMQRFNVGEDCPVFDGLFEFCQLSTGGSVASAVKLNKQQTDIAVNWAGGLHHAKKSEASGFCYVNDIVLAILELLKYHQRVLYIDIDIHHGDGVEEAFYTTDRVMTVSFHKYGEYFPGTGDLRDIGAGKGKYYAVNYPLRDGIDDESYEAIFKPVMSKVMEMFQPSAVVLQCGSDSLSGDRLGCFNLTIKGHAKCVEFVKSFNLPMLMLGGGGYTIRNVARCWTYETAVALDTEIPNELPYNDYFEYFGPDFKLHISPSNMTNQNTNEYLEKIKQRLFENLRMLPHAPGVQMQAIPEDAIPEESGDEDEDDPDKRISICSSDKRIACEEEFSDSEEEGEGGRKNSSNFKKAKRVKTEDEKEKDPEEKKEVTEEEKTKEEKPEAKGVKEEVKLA
Histone deacetylase 4, sequence (P56524 whole entry, the tested form may be a part): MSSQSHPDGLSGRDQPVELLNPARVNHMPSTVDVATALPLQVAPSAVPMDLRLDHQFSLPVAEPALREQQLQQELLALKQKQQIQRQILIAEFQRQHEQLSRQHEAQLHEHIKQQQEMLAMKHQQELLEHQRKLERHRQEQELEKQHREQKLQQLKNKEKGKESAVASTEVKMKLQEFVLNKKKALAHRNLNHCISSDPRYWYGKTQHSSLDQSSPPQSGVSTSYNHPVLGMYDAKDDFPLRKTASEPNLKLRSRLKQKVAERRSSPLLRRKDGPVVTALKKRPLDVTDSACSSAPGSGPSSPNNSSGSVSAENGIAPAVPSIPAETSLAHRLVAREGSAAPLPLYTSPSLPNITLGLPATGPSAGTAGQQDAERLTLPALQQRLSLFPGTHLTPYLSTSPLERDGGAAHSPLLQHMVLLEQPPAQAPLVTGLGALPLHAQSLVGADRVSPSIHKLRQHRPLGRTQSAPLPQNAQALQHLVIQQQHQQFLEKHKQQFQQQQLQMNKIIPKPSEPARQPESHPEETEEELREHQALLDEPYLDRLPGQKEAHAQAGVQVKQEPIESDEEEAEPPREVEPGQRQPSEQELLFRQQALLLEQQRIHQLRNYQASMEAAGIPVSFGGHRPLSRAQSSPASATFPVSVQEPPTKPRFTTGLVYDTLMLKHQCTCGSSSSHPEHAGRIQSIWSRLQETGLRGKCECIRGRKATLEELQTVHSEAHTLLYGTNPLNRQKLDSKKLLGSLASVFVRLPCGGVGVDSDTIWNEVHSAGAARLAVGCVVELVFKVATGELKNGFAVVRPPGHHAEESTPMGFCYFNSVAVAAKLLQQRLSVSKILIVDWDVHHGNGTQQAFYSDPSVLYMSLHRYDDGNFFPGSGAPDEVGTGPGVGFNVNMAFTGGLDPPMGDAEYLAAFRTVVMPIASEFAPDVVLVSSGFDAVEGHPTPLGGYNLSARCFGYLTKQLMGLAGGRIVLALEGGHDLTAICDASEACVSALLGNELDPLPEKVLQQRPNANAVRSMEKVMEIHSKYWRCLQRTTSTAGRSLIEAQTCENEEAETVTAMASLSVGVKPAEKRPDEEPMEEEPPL
Histone deacetylase 2, sequence (Q92769 whole entry, the tested form may be a part): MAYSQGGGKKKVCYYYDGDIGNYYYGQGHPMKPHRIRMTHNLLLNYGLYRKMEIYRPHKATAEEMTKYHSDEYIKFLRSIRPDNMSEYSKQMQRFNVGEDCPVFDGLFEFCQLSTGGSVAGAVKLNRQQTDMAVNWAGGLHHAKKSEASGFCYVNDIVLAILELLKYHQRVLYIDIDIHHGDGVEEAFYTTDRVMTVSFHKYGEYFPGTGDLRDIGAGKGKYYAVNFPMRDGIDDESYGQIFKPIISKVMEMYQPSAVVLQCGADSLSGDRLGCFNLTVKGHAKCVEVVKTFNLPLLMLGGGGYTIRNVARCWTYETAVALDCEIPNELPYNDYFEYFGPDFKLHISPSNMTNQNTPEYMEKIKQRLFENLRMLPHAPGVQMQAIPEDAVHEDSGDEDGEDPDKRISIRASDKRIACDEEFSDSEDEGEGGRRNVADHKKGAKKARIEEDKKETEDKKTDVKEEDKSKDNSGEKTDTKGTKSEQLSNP

For Cl.NCCCNCCCCNCCCN1C(=O)c2ccc3c4c(ccc(c24)C1=O)C(=O)N(CCCCCC(=O)NO)C3=O, the ΔTm (dsDNA [1]) was 8.1 °C, the ΔTm (Quadruplex DNA [2]) was 4.5 °C and the IC50 (Histone deacetylase) was 0.52 µM. It also gave a ΔTm (Quadruplex DNA [3]) of 10.9 °C and a ΔTm (dsDNA [4]) of 3.5 °C.
With O=C(CCCCCN1C(=O)c2cccc3cccc(c23)C1=O)NO the inhibition (A549 [5]) was “inactive”, the inhibition (A549 [6]) was “inactive” and the ΔTm (dsDNA [1]) was 0.1 °C. For the same compound, the inhibition (HCT-116 [7]) was “inactive”, the “growth inhibition (GI)” value (U-87 MG; U-87MG ATCC) was “Active” and the “growth inhibition (GI)” value (A549 [8]) was “Active”. The ΔTm (Quadruplex DNA [2]) was 0.1 °C, the “growth inhibition (GI)” value (HCT-116 [9]) was “Active” and the ΔTm (Quadruplex DNA [3]) was 0.1 °C. The inhibition (HCT-116 [10]) was “inactive” and the ΔTm (dsDNA [4]) was 0.1 °C.
Cl.NCCCNCCNCCCN1C(=O)c2ccc3c4c(ccc(c24)C1=O)C(=O)N(CCCCCC(=O)NO)C3=O gave a ΔTm (dsDNA [1]) of 3.4 °C, a ΔTm (Quadruplex DNA [2]) of 4.4 °C and an IC50 (Histone deacetylase) of 0.55 µM. The ΔTm (Quadruplex DNA [3]) was 7.8 °C and the ΔTm (dsDNA [4]) was 2 °C.
Cl.NCCCNCCCN1C(=O)c2ccc3c4c(ccc(c24)C1=O)C(=O)N(CCCCCC(=O)NO)C3=O was tested, and the ΔTm (Quadruplex DNA [2]) was 2.4 °C, the IC50 (Histone deacetylase) was 0.41 µM and the ΔTm (dsDNA [4]) was 1 °C.
Compound CN(C)c1ccc(Nc2c3ccc(NC(=O)CCN4CCCC4)cc3nc3cc(NC(=O)CCN4CCCC4)ccc23)cc1 has a ΔTm (dsDNA [1]) of 5.3 °C, a ΔTm (Quadruplex DNA [2]) of 11 °C and a ΔTm (Quadruplex DNA [3]) of 28.3 °C. It also gave a ΔTm (dsDNA [4]) of 0.5 °C.
For Cl.NCCCCNCCCCNCCCN1C(=O)c2ccc3c4c(ccc(c24)C1=O)C(=O)N(CCCCCC(=O)NO)C3=O, the “fold change (FC)” value (A549 [11]) was 1.38, the Activity (A549 [12]) was >80% and the “fold change (FC)” value (A549 [13]) was 2.61. For the same compound, the “fold change (FC)” value (A549 [5]) was 1.28, the “fold change (FC)” value (A549 [6]) was 0.68 and the inhibition [14] was “Active”. For the same compound, the “fold change (FC)” value (HCT-116 [7]) was 0.44, the GI50 (U-87 MG) was > 5 µM and the GI50 (A549 [8]) was > 5 µM. The pIC50 [15] was 7.30, the “fold change (FC)” value (A549 [16]) was 3.66 and the ΔTm (Quadruplex DNA [2]) was 13.3 °C. It also gave a pIC50 (Histone deacetylase 4) of 3.93, a GI50 (HCT-116 [9]) of 3.08 µM and an IC50 (Histone deacetylase) of 0.56 µM. For the same compound, the fold change (FC) [17] was 2, the “fold change (FC)” value (HCT-116 [10]) was 1.32 and the fold change (FC) [18] was 2. For the same compound, the pIC50 (Histone deacetylase 2) was 4.97, the pIC50 (Histone deacetylase 1) was 5.39 and the “fold change (FC)” value (A549 [19]) was 1.38. It also gave a ΔTm (dsDNA [4]) of 7.5 °C and an Activity (A549 [20]) of 85%.
COc1ccccc1CNCCCN1C(=O)c2ccc3c4c(ccc(c24)C1=O)C(=O)N(CCCNCCCCNCCCN)C3=O was tested, and the inhibition (A549 [5]) was “inactive”, the inhibition (A549 [6]) was “inactive” and the inhibition (HCT-116 [7]) was “inactive”. The GI50 (U-87 MG) was 4.85 µM, the GI50 (A549 [8]) was > 5 µM and the ΔTm (Quadruplex DNA [2]) was 1.5 °C. For the same compound, the GI50 (HCT-116 [9]) was 4.39 µM, the inhibition (HCT-116 [10]) was “inactive” and the ΔTm (dsDNA [4]) was 0.6 °C.
For Cl.NCCCNCCCNCCCN1C(=O)c2ccc3c4c(ccc(c24)C1=O)C(=O)N(CCCCCC(=O)NO)C3=O, the inhibition [14] was “Active”, the GI50 (U-87 MG) was > 5 µM and the GI50 (A549 [8]) was > 5 µM. It also gave a ΔTm (Quadruplex DNA [2]) of 9.9 °C, a GI50 (HCT-116 [9]) of 2.13 µM and an IC50 (Histone deacetylase) of 0.37 µM. For the same compound, the ΔTm (dsDNA [4]) was 5 °C.
